In publication PMC10392308 (Journal of Enzyme Inhibition and Medicinal Chemistry, 2023):
Converted amounts (≈) assume the structure as drawn.

Experiments:
HCT-116 = assay: MTT antiproliferative assay, HCT-116; type: cell-based; conditions: Homo sapiens, HCT-116, 48 h, read-out: IC50 values, HCT-116, MTT, 48 h
[1] = Water solubility determination using HPLC; type: physicochemical; conditions: 37 °C, thermodynamic from solid
Procedure, shortened: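 […] were sonicated 10 min at 37 °C. After standing 1 h, the clear upper liquid was membrane-filtered and injected on HPLC. Water solubility was calculated from peak area using the regression equation.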

MGC-803 cells [2] = assay: Cell cycle analysis with flow cytometry; type: cell-based, human; conditions: for Cells in S phase: DMSO 20.59%; for Cells in G1 phase: DMSO 64.36%; for Phase in which the cell cycle is blocked: MGC-803, 18 h
MGC-803 cells [3] = assay: Apoptosis assay with flow cytometry; type: cell-based, human; conditions: MGC-803, 18 h, highest value reached; blank control 8.2
VEGF [4] = assay: ELISA for the expression of VEGF in MGC-803 cells; type: cell-based, human; conditions: for Effect on the expression of VEGF: MGC-803, 0.1, 0.5, 1 µM, hypoxia or not
Procedure, shortened: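 The hypoxia arm used 100 µM CoCl2·6H2O (1% O2) and was run beside 21% O2 cultures. MGC-803 cells were exposed 24 h to test compound at 0.1, 0.5 or 1 µM, with a 0.1% DMSO blank and a positive control. Supernatants were spun at 1000 × g for 20 min at 4 °C, and VEGF was quantified by human VEGF ELISA kit.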

MMP-9 = assay: ELISA for the expression of MMP-9 in MGC-803 cells; type: cell-based, human; conditions: for Effect on the expression of MMP-9: MGC-803, 0.1, 0.5, 1 µM; for MMP-9 expression: control 18.6 ng/ml
zebrafish embryos = assay: Zebrafish embryonic acute toxicity test; type: in vivo
Procedure, shortened: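 Normally developed embryos at 6 hpf were placed in 24-well plates, six per well, and exposed for three days to test compound at 0.1, 0.15, 0.2, 0.3 and 0.5 μM, with a 0.5% DMSO blank. Hatching (shell without membrane) and death (cardiac arrest) were scored every 24 h. Incubation rate = hatched/total embryos × 100%, and mortality = dead/total × 100%.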

zebrafish larvae = assay: Zebrafish adult fish; type: in vivo; conditions: for Concentrations causing acute toxicity in zebrafish larvae: in vivo
Procedure, shortened: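 Normally developed larvae at 3 dpf were placed in 24-well plates, six per well, and exposed to test compound at 0.1, 0.2, 0.3, 0.4 and 0.5 μM. Mortality was recorded at 24 h and 72 h.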

HCT116 cancer cells = assay: In vivo anticancer effect in nude mice inoculated with HCT116 cells; parameters: species or system Balb/c nude mice; conditions: for Tumour growth inhibition rate: by tumour weight; for Tumour weight / Tumour volume at the end of the administration: compound 2 2.5 and 1 mg/kg, 5-FU 10 mg/kg; for Tumour weight: p < 0.001 vs control; for Tumour volume at the end of the administration: p < 0.01 vs control
Procedure, shortened: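 Female Balb/c nude mice, 8 weeks old, received 0.1 ml of 1 × 10^8/mL HCT116 cells in the right armpit, six mice per group. At about 100 mm3 tumour, dosing began: i.p., 5 ml/kg, once every two days, vehicle 5% DMSO in soybean oil, with a vehicle group and a 5-FU group. Body weight and tumour diameters were taken every 3 d, with volume = A×B²/2. Inhibition = (1 − mean treated/control tumour weight) × 100%.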

TNF-α = assay: ELISA detection of TNF-α in tumour mice; type: in vivo, nude mice; conditions: serum, compound 2 1 and 2.5 mg/kg, 5-FU 10 mg/kg, vs control
Procedure, shortened: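 HCT116 xenografts (1×10^8 cells/mL, 0.1 ml, right armpit) in 8-week-old female Balb/c nude mice, six per group. Test compound given i.p. in 5% DMSO/soybean oil (5 ml/kg) from ~100 mm3 tumours for 20 days. At sacrifice, serum held 2 h, spun 1000 × g for 20 min, stored −80 °C. TNF-α measured by mouse ELISA kit, six sera per group, triplicate wells.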

tumour tissue = assay: Haematoxylin-eosin staining; type: in vivo, nude mice; conditions: compound 2 1 and 2.5 mg/kg, 5-FU 10 mg/kg; vs control group
Procedure, shortened: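 Female Balb/c nude mice (8 weeks) bore HCT116 xenografts from 1×10^8 cells/mL, 0.1 ml in the right armpit, six per group. Dosing was i.p. in 5% DMSO/soybean oil at 5 ml/kg, starting at ~100 mm3, for 20 days, with vehicle controls. Tumours collected after sacrifice and stained with haematoxylin-eosin; nuclei blue, cytoplasm red.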

VEGF [5] = assay: Immunohistochemical detection of VEGF expression in tumour tissue; type: in vivo, nude mice; conditions: compound 2 1 and 2.5 mg/kg, 5-FU 10 mg/kg; p < 0.0001 vs control
AGS = assay: MTT antiproliferative assay, AGS; type: cell-based; conditions: Homo sapiens, 48 h, read-out: IC50 values, AGS, MTT, 48 h

## CC1=C(O)C(=O)C=C2C1=CC=C1[C@@]2(C)CC[C@@]2(C)[C@@H]3C[C@](C)(C(=O)OCCCCO)CC[C@]3(C)CC[C@]12C [Compound 3, 4-Hydroxybutyl (2 R,4aS,6aS,12bR,14aS,14bR)-10-hydroxy-2,4a,6a,9,12b,14a-hexamethyl-11-oxo-1,2,3,4,4a,5,6,6a,11,12b,13,14,14a,14b-tetradecahydropicene-2-carboxylate]
HCT-116
  IC50: 320 to 390 nM

## CC1=C(O)C(=O)C=C2C1=CC=C1[C@@]2(C)CC[C@@]2(C)[C@@H]3C[C@](C)(C(=O)O)CC[C@]3(C)CC[C@]12C [celastrol, Celastrol, reference compound]
[1]
  solubility at 1 h: 6.2 µg/mL (≈ 13.8 µM)
MGC-803 cells [2]; 0.1 µM, 18 h, MGC-803
  Cells in S phase: 19.18%
MGC-803 cells [2]; 1 µM, 18 h, MGC-803
  Cells in S phase: 29.41%
  Cells in G1 phase: 52.96%
MGC-803 cells [2]
  Phase in which the cell cycle is blocked: S phase
MGC-803 cells [3]
  Overall apoptosis rate (early apoptosis + late apoptosis): 9.8%
VEGF [4]
  Effect on the expression of VEGF: inhibited the expression of VEGF in a concentration-dependent manner
MMP-9
  Effect on the expression of MMP-9: inhibited the expression of MMP-9 in MGC-803 cells in a concentration-dependent manner
Zebrafish embryos; 0.2 μM
  Death rate of zebrafish embryos: 50%
Zebrafish embryos; 0.3 or 0.5 μM
  Incubation (hatching) rate of zebrafish embryos: zero
Zebrafish embryos; exposure concentrations of 0.1, 0.15, and 0.2 μM
  Incubation (hatching) rate of zebrafish embryos: more than 75%
Zebrafish larvae
  Concentrations causing acute toxicity in zebrafish larvae: higher than 0.1 μM

## O=c1[nH]cc(F)c(=O)[nH]1 [5-FU, 5-fluorouracil, reference compound]
HCT116 cancer cells; 10 mg/kg intraperitoneally
  Tumour growth inhibition rate: 37.02%
HCT116 cancer cells
  Tumour weight: significantly lower than that in the control group
  Tumour volume at the end of the administration: significantly smaller than that of the control
TNF-α
  TNF-α content of tumour mice: increased the TNF-α content significantly
Tumour tissue
  Morphological changes in tumour tissue (HE): tumour tissue structure was seriously damaged and the cell necrosis was obvious
VEGF [5]
  VEGF expression in tumour tissue (immunohistochemistry): downregulated the VEGF expression significantly

## CC1=C(O)C(=O)C=C2C1=CC=C1[C@@]2(C)CC[C@@]2(C)[C@@H]3C[C@](C)(C(=O)OCCCO)CC[C@]3(C)CC[C@]12C [Compound 2, 3-Hydroxypropyl (2 R,4aS,6aS,12bR,14aS,14bR)-10-hydroxy-2,4a,6a,9,12b,14a-hexamethyl-11-oxo-1,2,3,4,4a,5,6,6a,11,12b,13,14,14a,14b-tetradecahydropicene-2-carboxylate]
[1]
  solubility at 1 h: 11.8 µg/mL (≈ 23.2 µM)
AGS
  IC50: 330 nM
HCT-116
  IC50: 320 to 390 nM
MGC-803 cells [2]; 1 µM, 18 h, MGC-803, DMSO 15.05%
  Cells in G2 phase: 37.01%
MGC-803 cells [2]; 1 µM, 18 h, MGC-803
  Cells in G1 phase: 44.77%
MGC-803 cells [2]
  Phase in which the cell cycle is blocked: G2 phase
MGC-803 cells [3]
  Overall apoptosis rate (early apoptosis + late apoptosis): 13%
VEGF [4]; CoCl2-induced hypoxia, 0.1 µM, control 568.1 pg/ml
  VEGF expression: 430.8 pg/mL
VEGF [4]; CoCl2-induced hypoxia, 0.5 µM, control 568.1 pg/ml
  VEGF expression: 397.5 pg/mL
VEGF [4]; CoCl2-induced hypoxia, 1 µM, control 568.1 pg/ml
  VEGF expression: 328.8 pg/mL
VEGF [4]
  Effect on the expression of VEGF: inhibited the expression of VEGF in a concentration-dependent manner
VEGF [4]; normal oxygen conditions, 0.1 µM, control 531.5 pg/ml
  VEGF expression: 514.1 pg/mL
VEGF [4]; normal oxygen conditions, 0.5 µM, control 531.5 pg/ml
  VEGF expression: 398.1 pg/mL
VEGF [4]; normal oxygen conditions, 1 µM, control 531.5 pg/ml
  VEGF expression: 352.1 pg/mL
MMP-9; MGC-803, 0.5 µM
  MMP-9 expression: 10.04 ng/mL
MMP-9; MGC-803, 1 µM
  MMP-9 expression: 9.64 ng/mL
MMP-9
  Effect on the expression of MMP-9: inhibited the expression of MMP-9 in MGC-803 cells in a concentration-dependent manner
HCT116 cancer cells; 1 mg/kg
  Body weight during the treatment period: no significant changes of body weight
HCT116 cancer cells; 2.5 mg/kg
  Body weight during the treatment period: downward trend
  Mental state of the mice: depressed
HCT116 cancer cells
  Tumour weight: significantly lower than that in the control group
  Tumour volume at the end of the administration: significantly smaller than that of the control
HCT116 cancer cells; high-dose 2.5 mg/kg intraperitoneally
  Tumour growth inhibition rate: 55.82%
HCT116 cancer cells; low-dose 1 mg/kg intraperitoneally
  Tumour growth inhibition rate: 50.83%
TNF-α
  TNF-α content of tumour mice: decreased the TNF-α content significantly in a dose-dependent manner
Tumour tissue
  Morphological changes in tumour tissue (HE): tumour tissue structure was seriously damaged and the cell necrosis was obvious
VEGF [5]
  VEGF expression in tumour tissue (immunohistochemistry): downregulated the VEGF expression significantly
Zebrafish embryos; 0.1 μM
  Acute toxicity for zebrafish embryos: no acute toxicity
Zebrafish embryos; 0.15 μM
  Incubation (hatching) rate of zebrafish embryos: 25%
Zebrafish embryos; 0.2 μM
  Hatching of zebrafish eggs: no eggs hatched
Zebrafish embryos; 0.5 μM, on the first day
  Death rate of zebrafish embryos: 100%
Zebrafish embryos; 0.5 μM, on the fourth day
  Mortality of zebrafish embryos: 100%
Zebrafish larvae; zebrafish larvae, exposed for 72 h
  100% mortality concentration: 0.1 µM
Zebrafish larvae
  Concentrations causing acute toxicity in zebrafish larvae: higher than 0.1 μM
